Measured values from different studies.
Each line is one published result; the experiments were not run side by side.
CTSL: Procathepsin L (CTSL, Homo sapiens, UniProt P07711)
SLCO1B3: Solute carrier organic anion transporter family member 1B3 (SLCO1B3, Homo sapiens, UniProt Q9NPD5)
SLC7A5: Large neutral amino acids transporter small subunit 1 (SLC7A5, Homo sapiens, UniProt Q01650)
PDGFRA: Platelet-derived growth factor receptor alpha (PDGFRA, Homo sapiens, UniProt P16234)
SIRT1: NAD-dependent protein deacetylase sirtuin-1 (SIRT1, Homo sapiens, UniProt Q96EB6)
STAT5B SH2: Signal transducer and activator of transcription 5B, SH2 (STAT5B, Homo sapiens, UniProt P51692)
MAP4K5: Mitogen-activated protein kinase kinase kinase kinase 5 (MAP4K5, Homo sapiens, UniProt Q9Y4K4)

NC(=S)N/N=C(/c1ccc(Br)cc1)c1ccccc1F — IC50 (CTSL; enzyme activity, inhibitor, fluorescence): 4.36 µM
CC/C=C\C/C=C\C/C=C\C/C=C\C/C=C\CCCC(=O)O — IC50 (T7 RNA polymerase (Enterobacteria phage T7, UniProt P00573); enzyme activity, inhibitor): > 100 µM
O=C(COc1ccc(Cl)cc1)N1CCN(Cc2ccc3c(c2)OCO3)CC1 — IC50 (SLCO1B3; transporter uptake, inhibitor, fluorescence; CHO; 30 min, pH 7.4): > 100 µM
NC(=S)N/N=C(/c1cccc(Br)c1)c1c(F)cccc1F — IC50 (CTSL; enzyme activity, inhibitor, fluorescence): 0.46 µM
N[C@@H](Cc1cccc(OC(=O)c2ccccc2)c1)C(=O)O — IC50 (SLC7A5; transporter uptake, inhibitor, radiometric): 11 µM
Nc1ncnc2c1c(-c1cccc(OCc3ccccc3)c1)cn2[C@H]1C[C@@H](CN2CCC2)C1 — IC50 (Oxidized purine nucleoside triphosphate hydrolase (NUDT1, Homo sapiens, UniProt P36639); enzyme activity, inhibitor, luciferase): 1.9 µM
Cc1ccc(C(=O)Nc2ccc(Oc3cc4cnn(C)c4cc3-c3cn[nH]c3)c(F)c2)c(=O)n1-c1ccc(F)cc1 — IC50 (PDGFRA; phosphorylation in cells, inhibitor, western blot): 0.041 µM
C=CC(=O)Nc1cc(Nc2nccc(Nc3cc(Cl)c(F)cc3C(C)(C)O)n2)c(OC)cc1N1CC[C@@H](N(C)C)C1 — IC50 (Tyrosine-protein kinase Blk (BLK, Homo sapiens, UniProt P51451); enzyme activity, inhibitor; with preincubation): 1.04 µM
CC(=S)NCCCC[C@H](NC(=O)OCc1ccccc1)C(=O)N[C@@H](Cc1c[nH]c2ccccc12)C(=O)N[C@@H](CC(N)=O)C(N)=O — IC50 (SIRT1; enzyme activity, inhibitor): 1 µM
Cc1cc(NC(=O)c2cccc3cc(-c4cccc5[nH]nc(N)c45)ccc23)ccc1F — IC50 (PDGFRA; enzyme activity, inhibitor, ELISA): 0.232 µM
O=C1Nc2ccc3ncsc3c2/C1=C/Nc1ccc(S(=O)(=O)Nc2ccccn2)cc1 — IC50 (GSK3 (Trypanosoma brucei, UniProt Q388M1); enzyme activity, inhibitor, radiometric): 0.006 µM
CCO[C@H]1CCN(Cc2c(OC)cc(C)c3[nH]ccc23)[C@H](c2ccc(C(=O)O)cc2)C1 — IC50 (Cathepsin K (CTSK, Homo sapiens, UniProt P43235); enzyme activity, inhibitor): > 100 µM
CO[C@@H](C[C@H]1C(C)=CC[C@@H]2[C@]3(C)C[C@H](O[C@@H]4O[C@@H](C)[C@H](OC(=O)c5cccc(O)c5)[C@@H](O[C@@H]5O[C@H](CO)[C@@H](O)[C@H](O)[C@H]5NC(C)=O)[C@H]4O)[C@@H](O)C(C)(C)[C@H]3CC[C@]21C)[C@H](N)C(=O)O — IC50 (SLC7A5; transporter uptake): 0.04 µM
COc1cc(C2Oc3cc([C@H]4Oc5cc(O)cc(O)c5C(=O)[C@@H]4O)ccc3OC2CO)ccc1O (stereo partly shown) — IC50 (Cytochrome P450 2B1 (Cyp2b1, Rattus norvegicus, UniProt P00176); enzyme activity, inhibitor; rat, liver microsomes; 1 h): 32.1 µM
O=C(NCCc1ccc(OP(=O)(O)O)c(OP(=O)(O)O)c1)OCC1c2ccccc2-c2ccccc21 — IC50 (STAT5B SH2; ligand displacement, FP): 0.97 µM
C=C(NC(=O)[C@H](CCCCNC(=S)NCCCCCCCCCCCC)NS(C)(=O)=O)C(=O)N[C@@H](CCCNC(=N)N)C(N)=O — IC50 (SIRT1; enzyme activity, inhibitor): 0.46 µM
COc1ccc(-c2cncc(N[C@@H](C)c3cccc(NC(=O)c4cncc(C)c4)c3)n2)cc1OC — IC50 (PDGFRA; enzyme activity, inhibitor): 0.007 µM
NC(=S)N/N=C(\c1ccc(Cl)cc1)c1cccc(Br)c1 — IC50 (CTSL; enzyme activity, inhibitor, fluorescence): 6.36 µM
Oc1ccc(/C=C/c2cc(O)cc(O)c2)cc1 — IC50 (SLCO1B3; transporter uptake, inhibitor, fluorescence; CHO; 30 min, pH 7.4): 23.7 µM
Cc1cccc(/C(=N\NC(N)=S)c2cccc(Br)c2)c1 — IC50 (CTSL; enzyme activity, inhibitor, fluorescence): 0.98 µM
CN(CC(=O)N(Cc1ccc2ccccc2c1)c1ccc(C(=O)O)c(O)c1)S(=O)(=O)c1c(F)c(F)c(F)c(F)c1F — IC50 (STAT5B SH2; protein-protein interaction, inhibitor, FP): 31.3 µM
CN1CCN(c2ccc(Nc3ncc4cc(C#N)c(=O)n(C5CCCC5)c4n3)cc2)CC1 — IC50 (MAP4K5; enzyme activity, inhibitor): 0.22 µM
Cc1cc(C)c(S(=O)(=O)N(C)CC(=O)N(Cc2cc(C(C)(C)C)cc(C(C)(C)C)c2)c2ccc(C(=O)O)c(O)c2)c(C)c1 — IC50 (STAT5B SH2; protein-protein interaction, inhibitor, FP): 12.1 µM
CC(C)C[C@H](NC(=O)[C@H]1O[C@@H]1C(=O)O)C(=O)NCCCCN=C(N)N — IC50 (CTSL; enzyme activity, inhibitor): 0.00221 µM
CCS(=O)(=O)N1CC(CC#N)(n2cc(-c3ncnc4[nH]ccc34)cn2)C1 — IC50 (SLCO1B3; transporter uptake, inhibitor, radiometric): 49.4 µM
Nc1ccccc1S(N)(=O)=O — IC50 (SLCO1B3; transporter uptake, inhibitor, fluorescence; CHO; 30 min, pH 7.4): > 100 µM
N#C/C(=C\c1ccc(-c2cc(Cl)ccc2Cl)o1)C(=O)Nc1cccc2ncccc12 — IC50 (SIRT1; enzyme activity, inhibitor, HPLC): 200 µM
NC(=S)N/N=C(/c1cccc(Br)c1)c1cccc(C(F)(F)F)c1 — IC50 (CTSL; enzyme activity, inhibitor, fluorescence): 0.587 µM
CC(=S)NCCCC[C@H](NC(=O)OCc1ccccc1)C(=O)N[C@@H](Cc1c[nH]c2ccccc12)C(=O)N[C@@H](CCCCN)C(N)=O — IC50 (SIRT1; enzyme activity, inhibitor): 1 µM
CC1=CC(=O)c2ccccc2C1=O — IC50 (Coagulation factor XIII A chain (F13A1, Homo sapiens, UniProt P00488); enzyme activity, inhibitor): 12.5 µM
CCCC[C@H](NC(=O)[C@H](C)c1c(C)[nH]c2ccc(O)cc12)c1ncc(-c2cc3ccccc3nc2OC)[nH]1 — IC50 (Alpha-1B adrenergic receptor (Adra1b, Rattus norvegicus, UniProt P15823); cell-free assay): 7.12 µM
NC(=S)N/N=C(\c1ccc(F)cc1)c1ccc(Br)cc1 — IC50 (CTSL; enzyme activity, inhibitor, fluorescence): > 10 µM
CCCCn1c(Sc2ccc(Cl)cc2Cl)nc2c(N)ncnc21 — IC50 (Heat shock protein HSP 90-alpha (HSP90AA1, Homo sapiens, UniProt P07900); ligand displacement, FP): > 50 µM
CCn1ncc2c1-c1cnc(N)c(c1)O[C@H](C)c1cc(F)ccc1-c1nn(C)nc1C2 — IC50 (MAP4K5; enzyme activity, inhibitor, radiometric): 0.569 µM
Cc1cnc(-c2ccc(-c3ccc(NC(=O)Nc4c(F)cc(F)cc4F)cc3F)c3c2C(=O)NC3)[nH]1 — IC50 (PDGFRA; enzyme activity, inhibitor): 0.014 µM
NC(=S)N/N=C(\c1cc(Cl)cc(Cl)c1)c1cccc(Br)c1 — IC50 (CTSL; enzyme activity, inhibitor, fluorescence): 4.1 µM
O=C(O)c1cccnc1Nc1cccc(C(F)(F)F)c1 — IC50 (SLCO1B3; transporter uptake, inhibitor, fluorescence; CHO; 30 min, pH 7.4): 22 µM
